For assay [1], the species on record is Bos taurus. Kind of assay: Inhibition of calf thymus topoisomerase 1 assessed as reduction in relaxation of supercoiled pBR322 DNA at 200 uM incubated for 30 mins by ethidium bromide staining based electrophoresis method. Summed up: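 Calf thymus topo I, 0.1 units, with 0.5 µg supercoiled pBR322 DNA and compound in topo I buffer with 0.01% BSA, 20 µL total. Incubated 30 min at 37 °C. Reaction stopped with 10% SDS plus loading dye. Run on 0.8% agarose gel in TAE, 35 min at 120 V. Gel stained with ethidium bromide and imaged under UV.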

Another assay concerns HCT-116. Kind of assay: Cytotoxicity against human HCT116 cells incubated for 24 hrs by sulforhodamine B assay. The assay is classed as functional, cell-based. The following applies: HCT-116, 24 h.
Assay [2] deals with HeLa. Kind of assay: Cytotoxicity against human HeLa cells incubated for 24 hrs by sulforhodamine B assay. The assay is classed as functional, cell-based. On the technique in general: The SRB assay estimates cell density from bound dye.
In a further assay the test system is A549. Kind of assay: Cytotoxicity against human A549 cells incubated for 24 hrs by sulforhodamine B assay. The assay is classed as functional, cell-based. The following applies: A549, 24 h.
Assay [3] deals with HeLa. Put plainly: Induction of apoptosis in human HeLa cells assessed as early apoptotic cells level at 10 uM incubated for 24 hrs by annexin V-FITC and propidium iodide staining based flow cytometry (reference value: 0.72%). The assay is classed as functional. Summed up:
(§1)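 HeLa cells seeded at 1 × 10^6 per well and exposed to compound at 10 μM for 24 h. Cells then treated with cold PBS and resuspended in binding buffer. Annexin V-FITC added, followed by 15 min at 4 °C in the dark. Apoptotic cells quantified by annexin V/PI double staining.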
(In flow cytometry, cells or beads pass a laser one at a time.)

For assay [4], the species on record is Bos taurus. Kind of assay: Inhibition of calf thymus topoisomerase 1 assessed as reduction in relaxation of supercoiled pBR322 DNA at 100 uM incubated for 30 mins by ethidium bromide staining based electrophoresis method. In a few lines:
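Calf thymus topo I (0.1 unit) incubated with 0.5 μg supercoiled pBR322 DNA and compound for 30 min at 37 °C in topo I buffer with 0.01% BSA, 20 μL total. Reaction stopped with SDS/loading dye. Samples run on 0.8% agarose in TAE, 35 min at 120 V, then stained with ethidium bromide and imaged under UV.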

Assay [5] relates to HeLa. Put plainly: Induction of apoptosis in human HeLa cells at 10 uM incubated for 24 hrs by annexin V-FITC and propidium iodide staining based flow cytometry. The assay is classed as functional. In a few lines: as §1
Assay [6] concerns HeLa. Kind of assay: Induction of apoptosis in human HeLa cells assessed as late apoptotic cells level at 10 uM incubated for 24 hrs by annexin V-FITC and propidium iodide staining based flow cytometry (reference value: 1.81%). The assay is classed as functional. Summed up: as §1
Assay [7] has as its target DNA topoisomerase 2-alpha (Homo sapiens) (UniProt P11388). Put plainly: Inhibition of human topoisomerase 2 assessed as reduction in ATP-dependent kDNA decatenation at 100 uM incubated for 30 mins by ethidium bromide staining based electrophoresis method.
The subject of a further assay is Calf thymus DNA. Put plainly: Binding affinity to calf thymus DNA assessed as induction of conformational changes at 20 uM by CD spectroscopy. The assay is classed as nucleic-acid assay. The following applies: Bos taurus. Summed up: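 ct-DNA in 20 mM Tris–HCl pH 7.4, concentration set from molar absorption coefficient 6600 M−1 cm−1, A260/A280 above 1.8; 100 μM DNA with 20 μM compound for 2 h at 25 °C; CD spectra recorded 200–400 nm in 1 cm quartz cell.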

Calls of active or inactive are those of the source. The calls are words filed in the database; no cut-off is given here.

For orientation: IC50 means the point on the concentration scale where inhibition reaches its midpoint. The low end stands for inhibition by little substance, the high end for a need for much substance.

Chain of DNA topoisomerase 2-alpha (Homo sapiens) (P11388 whole entry): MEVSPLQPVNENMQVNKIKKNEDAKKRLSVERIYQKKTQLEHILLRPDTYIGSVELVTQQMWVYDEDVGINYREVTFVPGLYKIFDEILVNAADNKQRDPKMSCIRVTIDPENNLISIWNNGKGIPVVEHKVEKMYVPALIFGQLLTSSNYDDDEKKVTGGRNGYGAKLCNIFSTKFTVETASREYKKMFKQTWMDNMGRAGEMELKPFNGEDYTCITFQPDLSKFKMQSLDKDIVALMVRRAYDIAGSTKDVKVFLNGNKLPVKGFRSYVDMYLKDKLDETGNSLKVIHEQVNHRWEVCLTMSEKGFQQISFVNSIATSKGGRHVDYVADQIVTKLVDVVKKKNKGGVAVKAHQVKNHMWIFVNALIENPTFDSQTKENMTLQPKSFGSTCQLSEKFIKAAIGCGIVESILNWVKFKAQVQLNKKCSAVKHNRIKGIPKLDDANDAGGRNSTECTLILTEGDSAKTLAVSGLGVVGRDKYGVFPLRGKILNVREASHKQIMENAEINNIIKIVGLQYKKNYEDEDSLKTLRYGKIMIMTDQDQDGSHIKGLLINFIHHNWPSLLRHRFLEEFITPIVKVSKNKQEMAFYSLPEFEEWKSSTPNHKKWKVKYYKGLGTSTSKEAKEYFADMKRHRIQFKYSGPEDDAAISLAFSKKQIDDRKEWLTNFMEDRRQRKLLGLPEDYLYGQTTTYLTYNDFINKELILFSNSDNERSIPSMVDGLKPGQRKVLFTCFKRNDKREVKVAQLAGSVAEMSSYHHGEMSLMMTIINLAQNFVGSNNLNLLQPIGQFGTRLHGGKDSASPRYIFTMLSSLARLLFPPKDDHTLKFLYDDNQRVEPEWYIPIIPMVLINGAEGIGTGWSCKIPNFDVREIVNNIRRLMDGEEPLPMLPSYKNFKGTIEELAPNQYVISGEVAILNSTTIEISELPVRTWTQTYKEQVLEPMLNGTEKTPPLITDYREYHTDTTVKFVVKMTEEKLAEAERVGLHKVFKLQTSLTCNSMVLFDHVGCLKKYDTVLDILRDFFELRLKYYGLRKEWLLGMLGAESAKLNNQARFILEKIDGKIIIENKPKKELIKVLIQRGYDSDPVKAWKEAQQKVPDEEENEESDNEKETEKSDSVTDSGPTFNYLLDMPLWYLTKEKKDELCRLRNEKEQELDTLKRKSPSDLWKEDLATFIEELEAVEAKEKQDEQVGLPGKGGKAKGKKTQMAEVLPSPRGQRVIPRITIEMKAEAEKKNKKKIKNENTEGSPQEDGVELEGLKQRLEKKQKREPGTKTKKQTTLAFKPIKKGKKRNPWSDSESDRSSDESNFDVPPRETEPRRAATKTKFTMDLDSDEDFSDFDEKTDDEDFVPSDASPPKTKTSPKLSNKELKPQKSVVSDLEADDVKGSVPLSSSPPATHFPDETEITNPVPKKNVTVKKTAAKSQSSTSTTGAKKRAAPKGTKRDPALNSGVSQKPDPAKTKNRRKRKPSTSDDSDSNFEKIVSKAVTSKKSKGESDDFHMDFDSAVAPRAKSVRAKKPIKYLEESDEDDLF

As to `CC[C@@]1(O)C(=O)OCc2c1cc1n(c2=O)Cc2cc3ccccc3nc2-1`, in the assay filed under Bos taurus [1], the inhibition result was “Active”.
In the case of `CNc1ccc2c3c(cccc13)C(=O)N(CCCN1CCCNCCNCCCNCC1)C2=O`, the half-maximal inhibitory concentration (IC50) with HCT-116, in the assay on HeLa [2] and with A549 was above 50 µM each time.
For the molecule `CCCCCCCCCCCCN1C(=O)c2cccc3c(NCCN4CCCNCCNCCCNCC4)ccc(c23)C1=O`, the Activity with HeLa [3] is reported as 86.4%; in the assay with HeLa [5], above 90%; in the assay with HeLa [6], 13.54%. Besides, the inhibition entry (in the assay listed under Bos taurus [4]; in assay [7]) was “Active” throughout. The 50% inhibitory concentration (IC50) was 18.2 µM in the assay with HCT-116, 11.8 µM with HeLa [2] and 18.4 µM with A549.
In the case of `CCCCCCCCN1C(=O)c2cccc3c(NCCN4CCCNCCNCCCNCC4)ccc(c23)C1=O`, the Activity with HeLa [3] is 39.47%; in the assay on HeLa [5], above 90%; with HeLa [6], 60.48%. Besides, the inhibition result (in the assay listed under Bos taurus [4]; in [7]) was “Active” throughout. Moreover, the IC50 with HCT-116 amounted to 16.7 µM; in the assay on HeLa [2], 10.1 µM; with A549, 15.8 µM.
Turning to `CCCCCCCCCCCCNc1ccc2c3c(cccc13)C(=O)N(CCCN1CCCNCCNCCCNCC1)C2=O`, the Activity with HeLa [3] is 59.52%; in the assay on HeLa [5] it was above 90%; in the assay with HeLa [6], 32.47%. Further, the inhibition entry (in the assay listed under Bos taurus [4]; in assay [7]) was “Active” each time. Moreover, the 50% inhibitory concentration (IC50) in the assay on HCT-116 is 13 µM; with HeLa [2] it was 9.36 µM; with A549, 15.8 µM.
For `CCCCN1C(=O)c2cccc3c(NCCN4CCCNCCNCCCNCC4)ccc(c23)C1=O`, the IC50 in the assay with HCT-116 is 29.2 µM; with HeLa [2], 19.2 µM; in the assay with A549 it was 38.9 µM.
For `CCCCNc1ccc2c3c(cccc13)C(=O)N(CCCN1CCCNCCNCCCNCC1)C2=O`, in that order: above 50 µM, above 50 µM and above 50 µM.
For the molecule `CN(C)CCN1C(=O)c2cccc3cc(N)cc(c23)C1=O` [AMONAFIDE], the inhibition result (in the assay filed under Bos taurus [4]; in assay [7]) was “Active” throughout. The IC50 in the assay with HeLa [2] stood at 9.52 µM.
Take `C1CNCCNCCCNCCNC1`: the IC50 in the assay with HCT-116, with HeLa [2] and in the assay on A549 was above 50 µM throughout.
With `CCCCCCCCNc1ccc2c3c(cccc13)C(=O)N(CCCN1CCCNCCNCCCNCC1)C2=O`, the Activity is recorded as 1.49% in the assay on HeLa [3], above 90% in the assay on HeLa [5] and 98.46% in the assay with HeLa [6]. For the same molecule, the inhibition result (in the assay listed under Bos taurus [4]; in assay [7]) was “Active” throughout. In addition, the IC50 was determined as 8.07 µM with HCT-116, 8.4 µM with HeLa [2] and 11.6 µM in the assay with A549. Also, in the assay on Calf thymus DNA, the outcome was Active.
As to `COc1cccc2c1C(=O)c1c(O)c3c(c(O)c1C2=O)C[C@@](O)(C(=O)CO)C[C@@H]3O[C@H]1C[C@H](N)[C@H](O)[C@H](C)O1`, in assay [7], the inhibition result was “Active”.
Turning to `CN1C(=O)c2cccc3c(NCCN4CCCNCCNCCCNCC4)ccc(c23)C1=O`, the IC50 with HCT-116 is 34.1 µM; in the assay with HeLa [2], 13.8 µM; in the assay on A549, 34.3 µM.

(Values after ChEMBL document CHEMBL3600298, “Antiproliferative and apoptosis-inducing activities of novel naphthalimide-cyclam conjugates through dual topoisomerase (topo) I/II inhibition” (Bioorg Med Chem, 2015).)
